Experimental data from different studies.
Protocols differ between the studies behind these lines.
Target: Dual specificity protein kinase CLK3 (CLK3, Homo sapiens, UniProt P49761)
Method: competition with immobilised ligand

Structure (SMILES) | read-out | tested at | remaining binding [%]
COc1cnc(Nc2cccc(S(N)(=O)=O)c2)nc1N1CCN(c2ccccc2)C(=O)C1 | binding | 1 µM | 100
c1cncc(-c2cccc(Nc3nccc(NC4CCCCC4)n3)c2)c1 | binding | 10 µM | 57
C[C@@H](c1ccc(-n2cnc3c(N)ncnc32)cc1)N1CCc2nn(C)c(Cc3ccccc3)c2C1=O | binding | 0.1 µM | 71
COc1ncc2cc3ccccc3nc2c1C#N | cell-free assay | 5 µM | 94
Nc1c(C(=O)NCc2ccc(C(=O)NCCCC3CCCCC3)cc2)cnn1-c1ccccc1 | cell-free assay | 0.1 µM | 95
Nc1ncc2c(n1)-c1c([nH]c3ccc(C#CC4CC4)cc13)CCCC2 | binding | 1 µM | 96
FC(F)(F)Oc1cccc(-c2cnc3ccc(-c4ccncc4)nn23)c1 | cell-free assay | 5 µM | 8.1
CN(C(=O)c1ccccc1)c1cc(N(C)c2ccc3c(c2)CCc2ccc(C(=O)NCCN4CCOCC4)cc2C3=O)ccc1F | cell-free assay | 1 µM | 100
O=C(c1ccc(Nc2ncc(Cl)c(-c3cc4ccccc4s3)n2)cc1)N1CCC(N2CCCC2)CC1 | binding | 1 µM | 7.4
CCOC(=O)c1cc2cc(-c3cc(C(=O)NCc4ccc(C(=O)O)cc4)nn3C)ccc2[nH]1 | cell-free assay | 0.1 µM | 83
O=C(c1ccc(Nc2nccc(-c3cc4ccccc4s3)n2)cc1)N1CCC(N2CCCC2)CC1 | binding | 1 µM | 73
CO[C@@H](C)c1c(Nc2ccc([C@@H](N(C)C(=O)C3CCS(=O)(=O)CC3)C(F)(F)F)cc2)cnc2cc(Cl)nn12 | cell-free assay | 1 µM | 87
O=C(c1ccc(Nc2ncc(Cl)c(-c3ccc(Cl)s3)n2)cc1)N1CCC(N2CCCC2)CC1 | binding | 1 µM | 15
O=C(NCC1CCOCC1)c1n[nH]cc1NC(=O)c1c(F)cccc1F | binding | 1 µM | 64
